High-throughput results as filed in PubChem.
Shown is part of a subset that was picked to be rich in hits.
Fh CTSL1 inh: cathepsin L1 inhibition, PFM18AAP counter-screen; inhibition, % at 5.96 µM; 300,000 compounds, 0.49% hits; AID 1906; recombinant F. hepatica cathepsin L1, Z-Leu-Arg-MCA fluorescence;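 active means inhibition above the mean of all tested compounds plus 3 SD, set per screening campaign, cut at about 17% in these data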;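 further: 0% = plate median of test compound wells and 100% = 1 µM Z-Phe-Ala-diazomethylketone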
CHOP UPR activ: activators of apoptotic arm of unfolded protein response (CHOP) | CHO-CHOP luciferase reporter, UPR activation, luminescence; percent of tunicamycin response over DMSO baseline | activation, % at 10 µM | 330,000 compounds, 0.34% hits | AID 449763;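 active means at 10 µM dose, activation of 40% or more, normalized to positive control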;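 further: 100% = tunicamycin at 10 µg/mL and 0% = DMSO alone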
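System: CHO-CHOP luciferase reporter cell line; amount: 500 cells/well; buffer or medium: F12 medium containing 10% fetal bovine serum; incubation: 6 h compound exposure at 37 °C after overnight seeding; measured by: luciferase luminescence after 10 min with Steady-Glo reagent; evaluation: % reporter activation, DMSO baseline versus tunicamycin full activation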
CHOP inh: CHOP inhibition in unfolded protein response; CHO-K1 CHOP-promoter luciferase, tunicamycin-induced, 15-18 h; inhibition, % at 10 µM; 220,000 compounds, 3.8% hits;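 active means compounds that reduced the stress-induced luciferase reporter signal by more than about 70% of percent inhibition, limit read from the data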;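 further: 0% = tunicamycin plus vehicle and 100% = wells without tunicamycin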
UCH37 DUB inh: inhibitors of human deubiquitinating enzyme UCH37. Q9Y5K5. purified proteasome/UCH37, Ub-AMC cleavage fluorescence. inhibition, % (no concentration beside the values). 330,000 compounds, 0.33% hits. AID 588478;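 active means mean inhibition over replicate wells above about 20%, limit read from the data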;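 further: 0% = compound-free wells with enzyme and 100% = wells lacking proteasome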
Target sequence (Q9Y5K5 whole entry, looked up): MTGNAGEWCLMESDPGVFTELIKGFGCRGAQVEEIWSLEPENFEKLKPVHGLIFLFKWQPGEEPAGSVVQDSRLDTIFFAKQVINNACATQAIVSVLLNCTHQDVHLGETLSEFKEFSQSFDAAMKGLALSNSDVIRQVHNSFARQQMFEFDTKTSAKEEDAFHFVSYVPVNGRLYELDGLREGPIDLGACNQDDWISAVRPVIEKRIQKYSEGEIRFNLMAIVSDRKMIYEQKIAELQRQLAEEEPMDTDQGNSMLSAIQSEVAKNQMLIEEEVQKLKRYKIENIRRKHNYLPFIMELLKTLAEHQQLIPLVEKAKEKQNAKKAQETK
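Material: human UCH37 enzyme supplied as purified proteasome complex. Measure: % inhibition of Ub-AMC cleavage fluorescence. Medium: pH 7.4 Tris-HCl (50 mM) with ovalbumin, ATP-MgCl2, DTT. Times: 30 min preincubation with enzyme, 25 min cleavage at room temperature. Detection: AMC fluorescence intensity at 355/460 nm.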
UPR XBP1 act: adaptive UPR (XBP1) activation. AID 463104. CHO-XBP1 luciferase reporter, IRE1-XBP1 UPR activation, luminescence; percent of tunicamycin response, DMSO as zero. activation, % at 20 µM. 330,000 compounds, 0.33% hits;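 active means versus positive control, 20 µM dose yields 30% or more activation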;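 further: 100% = tunicamycin at 10 µg/mL and 0% = DMSO only wells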
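assay system = CHO-XBP1 luciferase reporter cells | amount = 1000 cells/well | buffer or medium = F12 plus 10% FBS | compound dosing = single point, 20 µM final compound, 1% DMSO | incubation = 16-18 h cell attachment at 37 °C, then 6 h compound exposure | detection = Steady-Glo luminescence read | controls = tunicamycin 10 µg/mL and vehicle-only wells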
* marks the source's active call; other numbers are inactive results.

How did Cc1cc(OCCOc2cccc3cccnc23)cc(C)c1Cl do in these assays?
Fh CTSL1 inh: -2; CHOP UPR activ: 0; CHOP inh: 75*; UCH37 DUB inh: -3; UPR XBP1 act: 1

What do the screens show for `Oc1ccc(C=NNC2=NCCCCC2)cc1`?
UCH37 DUB inh: -3

Results for C(=NNc1nc(-c2ccccc2)cc(-c2ccccc2)n1)c1cccnc1 ?
UCH37 DUB inh: -1

Results for Cc1ccccc1NC(c1cccc(Cl)c1)c1nnnn1C1CCCCC1 (stereo not drawn) ?
Fh CTSL1 inh: 1; CHOP UPR activ: -1; CHOP inh: 87*; UCH37 DUB inh: -1; UPR XBP1 act: 3

Results for COc1ccc(NC(=S)N/N=C2/CCCc3c(C)cc(C)cc32)cc1 ?
Fh CTSL1 inh: 6; CHOP UPR activ: 0; CHOP inh: 77*; UPR XBP1 act: 5

Results for Cc1ccc(C)c(NC(=O)c2ccc3ccccc3n2)c1 ?
Fh CTSL1 inh: 5; CHOP UPR activ: 5; CHOP inh: 80*; UCH37 DUB inh: 3; UPR XBP1 act: -3

Results for O=C(COc1ccc(Br)cc1Cl)NC(=O)NCc1ccccc1 ?
Fh CTSL1 inh: -1; CHOP UPR activ: 2; CHOP inh: 80*; UCH37 DUB inh: 2; UPR XBP1 act: -5

Results for Cn1cc(Br)c(C(=O)NN=Cc2cc3ccccc3nc2Cl)n1 ?
UCH37 DUB inh: 4

What do the screens show for `Cc1cc(=O)n2nc(N3CCCC(C(=O)N4CCN(c5ccccc5)CC4)C3)sc2n1` (stereo not drawn)?
Fh CTSL1 inh: 17*; CHOP UPR activ: -3; CHOP inh: -12; UCH37 DUB inh: -3; UPR XBP1 act: -3

How did C(=N\Nc1ccc2ccccc2n1)/c1ccc2c(c1)OCCO2 do in these assays?
Fh CTSL1 inh: 2; CHOP UPR activ: -8; CHOP inh: 75*; UPR XBP1 act: -10

What do the screens show for `Cc1cccc(OCC(=O)Nc2cc(NC(=O)COc3cccc(C)c3C)cc(C(=O)O)c2)c1C`?
Fh CTSL1 inh: 8; CHOP UPR activ: 1; UCH37 DUB inh: 0; UPR XBP1 act: -5

Results for Cc1cc(C)n(-c2nnc(C)n2N=Cc2ccccc2O)n1 ?
UCH37 DUB inh: -10

What do the screens show for `CC(=O)NS(=O)(=O)c1ccc(Nc2ccc([N+](=O)[O-])c3nonc23)cc1`?
Fh CTSL1 inh: 2; CHOP UPR activ: 1; CHOP inh: -8; UCH37 DUB inh: 25*; UPR XBP1 act: -3

Results for CCc1ccc(-c2nc(CSCC(=O)N3CCN(c4ccccn4)CC3)c(C)o2)cc1 ?
Fh CTSL1 inh: -1; CHOP UPR activ: -2; CHOP inh: 86*; UCH37 DUB inh: 2; UPR XBP1 act: 3

How did CCOC(=O)/C(C#N)=C/c1c(Oc2cccc(C)c2)nc2ccccn2c1=O do in these assays?
Fh CTSL1 inh: 1; CHOP UPR activ: 1; CHOP inh: 17; UCH37 DUB inh: 2; UPR XBP1 act: -2

What do the screens show for `O=C(CNc1cccc2ccccc12)N/N=C/c1ccc([N+](=O)[O-])cc1`?
Fh CTSL1 inh: 7; CHOP UPR activ: -1; CHOP inh: 72*; UPR XBP1 act: 0

How did O=C(O)CC1SC(=NN=Cc2ccc(Br)cc2)N(c2ccccc2)C1=O (stereo not drawn) do in these assays?
UCH37 DUB inh: 6

What do the screens show for `CCCCCN1C=CC(=C2C(=O)c3ccccc3C2=O)C=C1`?
Fh CTSL1 inh: 1; CHOP UPR activ: -10; CHOP inh: 98*; UCH37 DUB inh: 7; UPR XBP1 act: -12

Results for Cc1ccccc1OCC(O)CN1CCN(CC(O)COc2ccccc2C)CC1 (stereo not drawn) ?
Fh CTSL1 inh: 5; CHOP UPR activ: 1; CHOP inh: 2; UCH37 DUB inh: 3; UPR XBP1 act: -1

What do the screens show for `C[C@H](NC(=O)[C@H]1N2C(=O)c3ccccc3C2SC1(C)C)C(=O)N1CCN(C)CC1` (stereo partly drawn)?
Fh CTSL1 inh: 21*; CHOP UPR activ: -1; UCH37 DUB inh: 4; UPR XBP1 act: -3

How did COc1ccc(C2c3c(ccc4ccccc34)Oc3ncn4nc(CON=Cc5ccccc5)nc4c32)cc1 (stereo not drawn) do in these assays?
UCH37 DUB inh: 2

How did NC(=O)c1ccccc1NC(=O)NC1CCCCC1 do in these assays?
Fh CTSL1 inh: 1; CHOP UPR activ: -1; CHOP inh: 11; UCH37 DUB inh: 4; UPR XBP1 act: 1
